One series concerns CCI, SNL, CFA. Conditions: cited from earlier work.
Series [1] relates to AITC-induced licking/biting. As to conditions: cited from earlier work.
The next series concerns the target T1, rTRPV3 (Rattus norvegicus, UniProt Q4QYD9).
T1 sequence (Q4QYD9 1-791): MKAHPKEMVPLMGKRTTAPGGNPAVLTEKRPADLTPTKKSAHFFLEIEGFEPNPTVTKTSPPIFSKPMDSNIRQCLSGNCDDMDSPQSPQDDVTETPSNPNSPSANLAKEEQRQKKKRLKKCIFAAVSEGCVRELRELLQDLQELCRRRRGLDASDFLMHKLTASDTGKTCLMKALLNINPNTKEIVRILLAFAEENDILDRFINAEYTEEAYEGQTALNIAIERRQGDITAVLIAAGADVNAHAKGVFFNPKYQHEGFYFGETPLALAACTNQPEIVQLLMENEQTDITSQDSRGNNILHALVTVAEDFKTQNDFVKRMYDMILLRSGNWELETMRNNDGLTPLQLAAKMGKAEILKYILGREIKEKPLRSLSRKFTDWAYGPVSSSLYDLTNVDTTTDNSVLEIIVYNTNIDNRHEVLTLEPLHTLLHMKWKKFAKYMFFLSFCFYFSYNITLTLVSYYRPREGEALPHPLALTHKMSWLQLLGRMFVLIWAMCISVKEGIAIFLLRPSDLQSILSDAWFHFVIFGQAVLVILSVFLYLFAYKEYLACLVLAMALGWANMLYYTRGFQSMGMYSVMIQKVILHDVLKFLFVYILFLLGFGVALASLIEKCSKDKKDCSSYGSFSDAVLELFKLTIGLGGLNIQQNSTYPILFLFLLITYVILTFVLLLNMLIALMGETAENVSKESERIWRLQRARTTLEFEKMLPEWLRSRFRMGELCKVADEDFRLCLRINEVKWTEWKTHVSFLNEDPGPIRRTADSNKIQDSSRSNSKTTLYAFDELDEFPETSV
Put plainly: TRP channel selectivity, luminescence calcium assay in CHO cells. The class given is cell-based. Put shortly:
(§1)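 Tetracycline-inducible stable CHO lines co-expressing aequorin were induced with 0.5 µg/ml tetracycline 24 h before the assay. Cells were loaded for 2 h in pH 7.2 F12 with 30 mM HEPES and 15 µM coelenterazine. Test compound was added 2.5 min before agonist: 200 µM 2-APB for TRPV3, or 1 µM icilin or 12 °C cold buffer for TRPM8. Luminescence was read by CCD luminometer, and IC50 was fitted.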

Series [2] deals with CFA-induced hypersensitivity. The series can be described thus: CFA-induced decreased rearing in an open field assay. The format is in vivo. As to conditions: rat; for rearing time: 23 h after CFA, 60 min, CFA vehicle 204 ± 25 s; for effect on CFA-induced reduction in rearing: naproxen sodium 3 mg/kg, AMG0902 up to 100 mg/kg.
Series [3] deals with T2, TRPA1 (Rattus norvegicus, UniProt Q6RI86). The series can be described thus: AITC-induced licking/flinching model. The format is in vivo. Conditions: po, read-out: Rat AITC PD model IC90. An outline of the steps:
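Rats dosed p.o. at 0.3, 1, 3 or 10 mg/kg, or vehicle (1% Tween80/2% HPMC/97% water/methanesulfonic acid, pH 2.2), 60 min before intraplantar AITC (30 µl, in 0.5% Tween 80/PBS). A blinded observer counted flinches and guard/licks >3 s for 1 min post-injection. Plasma levels were measured by LC-MS/MS. IC90 came from sigmoidal fit of individual response versus plasma concentration.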

A short description of series [4]: Plasma protein binding by ultracentrifugation. The class given is in vitro ADME. As to conditions: male, rat. Put shortly:
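Test compound at 5 µg/mL was incubated in male rat plasma for 15 min at 37 °C, then ultracentrifuged at 16,128 × g for 3 h at 37 °C. Samples were precipitated with acetonitrile containing internal standard, dried under nitrogen, reconstituted in methanol/water 50:50 and quantified by LC-MS/MS against calibration standards. The unbound fraction was taken as measured/nominal concentration.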

A further series has as its target human TRPA1 (Homo sapiens, UniProt O75762). Put plainly: TRPA1 activation by AITC, antagonist assay. As to conditions: read-out: human TRPA1 activation by AITC IC90. The format is cell-based.
The next series concerns the target rTRPM8 (Rattus norvegicus, UniProt Q8R455). Put plainly: TRP channel selectivity, luminescence calcium assay in CHO cells. The format is cell-based. Put shortly:
as §1

Series [5] has as its system SNL-induced tactile allodynia. Put plainly: SNL-induced tactile allodynia. The class given is in vivo. As to conditions: rat; 1 h and 2 h. An outline of the steps: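 Two weeks after spinal nerve ligation, rats on a metal mesh floor were tested with nine von Frey filaments at near-equal log intervals. Filaments were applied to the mid-plantar glabrous area of the injured paw, and the 50% withdrawal threshold was found by the up-down method. After a baseline reading, rats received oral vehicle, test compound (100 or 300 mg/kg) or gabapentin 200 mg/kg and were retested at 1 and 2 h. Thresholds were log-transformed before statistics.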

Series [6] in a line: Unbound plasma exposure in pharmacodynamic and pain models. The format is in vivo, rat. An outline of the steps: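 Rats in the pain models were dosed orally with test compound in 1% Tween80/2% HPMC/97% water/methanesulfonic acid pH 2.2. Plasma drug levels were measured by LC-MS/MS after protein precipitation, using a structurally similar internal standard and calibration standards serially diluted into blank plasma from a 1 mg/mL DMSO stock.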

Another series addresses rat TRPV1 (Rattus norvegicus, UniProt O35433). Put plainly: TRP channel selectivity, luminescence calcium assay in CHO cells. The format is cell-based. Put shortly:
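A CHO line constitutively expressing rat TRPV1 plus aequorin was used without tetracycline induction. Cells were loaded for 2 h with 15 µM coelenterazine in pH 7.2 F12 containing 30 mM HEPES. Test compound was added 2.5 min before 0.5 µM capsaicin. Luminescence was recorded by a CCD-camera luminometer, and IC50 was derived by curve fitting.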

A further series concerns the target hTRPV1 (Homo sapiens, UniProt Q8NER1). The series can be described thus: TRP channel selectivity, calcium assay. The format is cell-based.
In series [7] the target is T2, TRPA1. Conditions: 1, 3, 10, and 30 mg/kg; cited from earlier work.
For the next series, the target named is mouse TRPA1 (Mus musculus, UniProt Q8BLA8). Put plainly: TRPA1 activation by AITC, antagonist assay. The format is cell-based.
Another series deals with rat TRPA1 (Rattus norvegicus, UniProt Q6RI86). The series can be described thus: Agonist-induced TRPA1 activation in stably expressing CHO cells. The class given is cell-based. Conditions: for IC50: stably expressing CHO cells.
For series [8], the system named is 40 targets including GPCRs, ion channels, and kinases. The series can be described thus: CEREP selectivity profiling. The format is binding.
The test system of series [9] is open field activity in rats. The series can be described thus: Open field activity. The format is in vivo. As to conditions: rat open field, 60 min; for effect on total distance traveled vs vehicle: AMG0902 30-300 mg/kg, gabapentin 200 mg/kg p.o. Put shortly: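 Male Sprague-Dawley rats (220–300 g) were kept on a reversed light cycle for ≥1 week and acclimated 1 h. Test compound (30, 100 or 300 mg/kg), vehicle or gabapentin 200 mg/kg p.o. (same vehicle) was given 1 h before the rat was placed in a 41×41×38 cm box with 32 photocells. Beam breaks, distance, time and stereotypic movements were logged per minute over 60 min.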

For a further series, the target named is hTRPV4 (Homo sapiens, UniProt Q9HBA0). The series can be described thus: TRP channel selectivity, luminescence calcium assay in CHO cells. The class given is cell-based. Put shortly: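 A tetracycline-inducible CHO line expressing human TRPV4 plus aequorin was induced with 0.5 µg/ml tetracycline 24 h before the assay. Cells were loaded for 2 h in pH 7.2 F12 containing 30 mM HEPES, 1 mM CaCl2, 0.3% BSA and 15 µM coelenterazine. Test compound was added 2.5 min before 1 µM 4α-PDD. Luminescence was read on a CCD-camera luminometer, and IC50 was calculated.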

In a further series the target is rTRPA1 (Rattus norvegicus, UniProt Q6RI86). The series can be described thus: rTRPA1 agonism assay. The format is cell-based.
The nature of series [10]: Pharmacokinetics in plasma and brain. The class given is in vivo. Conditions: Sprague-Dawley, rat.
Another series has as its system C-fibers. Conditions: cited from earlier work.

The structures appear in SMILES notation.

This is an account of results in paper PMC5131813 (Molecular Pain, 2016).

rat TRPA1, sequence (Q6RI86 whole entry): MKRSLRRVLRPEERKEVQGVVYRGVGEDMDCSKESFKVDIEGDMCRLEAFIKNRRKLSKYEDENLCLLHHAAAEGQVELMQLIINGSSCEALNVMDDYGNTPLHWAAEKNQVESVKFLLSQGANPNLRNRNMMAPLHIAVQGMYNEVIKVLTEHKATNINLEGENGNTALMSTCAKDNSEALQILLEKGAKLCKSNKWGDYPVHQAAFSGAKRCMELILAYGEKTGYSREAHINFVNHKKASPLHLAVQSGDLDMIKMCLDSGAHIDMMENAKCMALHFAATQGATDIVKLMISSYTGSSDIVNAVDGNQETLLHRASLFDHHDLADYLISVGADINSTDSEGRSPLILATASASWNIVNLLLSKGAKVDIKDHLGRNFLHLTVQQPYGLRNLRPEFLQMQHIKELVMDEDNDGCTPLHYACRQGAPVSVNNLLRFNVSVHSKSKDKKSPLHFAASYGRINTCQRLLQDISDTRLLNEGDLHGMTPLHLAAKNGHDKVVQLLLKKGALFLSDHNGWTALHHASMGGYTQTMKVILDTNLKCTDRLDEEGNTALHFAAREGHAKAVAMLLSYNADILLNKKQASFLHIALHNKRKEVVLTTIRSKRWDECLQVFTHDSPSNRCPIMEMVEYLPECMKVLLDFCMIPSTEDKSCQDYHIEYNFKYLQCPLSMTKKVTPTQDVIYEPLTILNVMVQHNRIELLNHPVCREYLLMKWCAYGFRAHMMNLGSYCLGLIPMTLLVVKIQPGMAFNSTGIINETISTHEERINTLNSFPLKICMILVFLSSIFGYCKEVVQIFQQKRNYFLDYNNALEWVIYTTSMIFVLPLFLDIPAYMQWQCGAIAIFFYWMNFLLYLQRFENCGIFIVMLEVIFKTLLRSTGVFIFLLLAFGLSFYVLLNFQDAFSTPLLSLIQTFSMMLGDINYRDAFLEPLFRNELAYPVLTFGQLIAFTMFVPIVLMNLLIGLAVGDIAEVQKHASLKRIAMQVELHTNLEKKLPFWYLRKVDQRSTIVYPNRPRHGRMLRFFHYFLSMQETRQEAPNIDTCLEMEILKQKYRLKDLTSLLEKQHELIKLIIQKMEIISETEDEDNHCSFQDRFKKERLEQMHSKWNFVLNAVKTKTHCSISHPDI
T2 sequence (Q6RI86 whole entry): as above
human TRPA1, sequence (O75762 whole entry): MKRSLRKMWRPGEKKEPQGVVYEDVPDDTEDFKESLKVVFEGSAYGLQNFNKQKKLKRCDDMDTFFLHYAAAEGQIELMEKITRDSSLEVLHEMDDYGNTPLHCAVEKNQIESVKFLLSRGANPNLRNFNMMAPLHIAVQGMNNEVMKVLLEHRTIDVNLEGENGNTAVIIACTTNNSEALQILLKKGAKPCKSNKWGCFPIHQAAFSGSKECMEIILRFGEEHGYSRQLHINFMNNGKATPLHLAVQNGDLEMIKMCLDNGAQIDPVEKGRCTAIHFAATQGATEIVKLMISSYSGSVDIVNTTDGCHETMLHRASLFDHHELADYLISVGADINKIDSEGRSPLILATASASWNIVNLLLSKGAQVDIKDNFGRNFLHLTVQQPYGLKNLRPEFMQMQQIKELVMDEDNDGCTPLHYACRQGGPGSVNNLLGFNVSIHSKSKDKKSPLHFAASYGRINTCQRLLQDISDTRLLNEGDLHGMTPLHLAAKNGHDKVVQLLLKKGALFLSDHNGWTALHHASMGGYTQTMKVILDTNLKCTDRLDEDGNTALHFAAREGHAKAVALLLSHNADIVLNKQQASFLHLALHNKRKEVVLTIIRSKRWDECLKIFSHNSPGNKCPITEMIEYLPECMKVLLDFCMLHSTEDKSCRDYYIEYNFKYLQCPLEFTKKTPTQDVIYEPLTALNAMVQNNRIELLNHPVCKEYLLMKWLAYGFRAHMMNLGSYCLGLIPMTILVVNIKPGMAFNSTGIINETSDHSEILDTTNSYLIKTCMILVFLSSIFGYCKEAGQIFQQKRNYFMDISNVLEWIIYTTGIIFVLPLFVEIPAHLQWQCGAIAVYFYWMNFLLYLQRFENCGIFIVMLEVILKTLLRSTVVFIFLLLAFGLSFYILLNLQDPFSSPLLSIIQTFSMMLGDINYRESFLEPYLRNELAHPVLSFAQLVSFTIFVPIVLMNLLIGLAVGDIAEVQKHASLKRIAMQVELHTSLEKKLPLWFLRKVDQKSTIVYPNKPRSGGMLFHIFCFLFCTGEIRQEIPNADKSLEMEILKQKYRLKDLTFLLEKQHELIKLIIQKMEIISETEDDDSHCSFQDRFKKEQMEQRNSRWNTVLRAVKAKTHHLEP
rat TRPV1, sequence (O35433 whole entry): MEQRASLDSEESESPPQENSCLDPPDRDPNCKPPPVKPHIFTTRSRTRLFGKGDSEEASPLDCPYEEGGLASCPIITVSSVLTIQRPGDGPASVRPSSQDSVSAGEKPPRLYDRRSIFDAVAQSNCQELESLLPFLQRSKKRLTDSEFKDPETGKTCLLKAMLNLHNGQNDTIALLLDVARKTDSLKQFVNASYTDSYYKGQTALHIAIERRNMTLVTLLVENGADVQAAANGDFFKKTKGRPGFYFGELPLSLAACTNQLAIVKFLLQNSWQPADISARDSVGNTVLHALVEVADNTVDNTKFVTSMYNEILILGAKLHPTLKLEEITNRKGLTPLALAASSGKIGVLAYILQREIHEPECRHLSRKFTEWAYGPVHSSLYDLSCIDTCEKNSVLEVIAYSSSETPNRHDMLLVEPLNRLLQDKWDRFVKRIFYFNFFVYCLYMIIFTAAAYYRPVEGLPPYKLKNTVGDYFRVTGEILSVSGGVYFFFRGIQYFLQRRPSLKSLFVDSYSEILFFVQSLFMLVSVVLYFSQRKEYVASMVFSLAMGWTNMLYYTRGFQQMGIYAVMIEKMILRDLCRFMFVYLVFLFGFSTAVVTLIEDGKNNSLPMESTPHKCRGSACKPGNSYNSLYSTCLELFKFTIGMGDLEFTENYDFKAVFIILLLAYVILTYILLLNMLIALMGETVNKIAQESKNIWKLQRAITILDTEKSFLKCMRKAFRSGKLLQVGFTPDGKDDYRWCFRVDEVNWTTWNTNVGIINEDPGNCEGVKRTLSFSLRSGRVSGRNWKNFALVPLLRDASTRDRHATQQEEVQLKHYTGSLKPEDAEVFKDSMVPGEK
mouse TRPA1, sequence (Q8BLA8 whole entry): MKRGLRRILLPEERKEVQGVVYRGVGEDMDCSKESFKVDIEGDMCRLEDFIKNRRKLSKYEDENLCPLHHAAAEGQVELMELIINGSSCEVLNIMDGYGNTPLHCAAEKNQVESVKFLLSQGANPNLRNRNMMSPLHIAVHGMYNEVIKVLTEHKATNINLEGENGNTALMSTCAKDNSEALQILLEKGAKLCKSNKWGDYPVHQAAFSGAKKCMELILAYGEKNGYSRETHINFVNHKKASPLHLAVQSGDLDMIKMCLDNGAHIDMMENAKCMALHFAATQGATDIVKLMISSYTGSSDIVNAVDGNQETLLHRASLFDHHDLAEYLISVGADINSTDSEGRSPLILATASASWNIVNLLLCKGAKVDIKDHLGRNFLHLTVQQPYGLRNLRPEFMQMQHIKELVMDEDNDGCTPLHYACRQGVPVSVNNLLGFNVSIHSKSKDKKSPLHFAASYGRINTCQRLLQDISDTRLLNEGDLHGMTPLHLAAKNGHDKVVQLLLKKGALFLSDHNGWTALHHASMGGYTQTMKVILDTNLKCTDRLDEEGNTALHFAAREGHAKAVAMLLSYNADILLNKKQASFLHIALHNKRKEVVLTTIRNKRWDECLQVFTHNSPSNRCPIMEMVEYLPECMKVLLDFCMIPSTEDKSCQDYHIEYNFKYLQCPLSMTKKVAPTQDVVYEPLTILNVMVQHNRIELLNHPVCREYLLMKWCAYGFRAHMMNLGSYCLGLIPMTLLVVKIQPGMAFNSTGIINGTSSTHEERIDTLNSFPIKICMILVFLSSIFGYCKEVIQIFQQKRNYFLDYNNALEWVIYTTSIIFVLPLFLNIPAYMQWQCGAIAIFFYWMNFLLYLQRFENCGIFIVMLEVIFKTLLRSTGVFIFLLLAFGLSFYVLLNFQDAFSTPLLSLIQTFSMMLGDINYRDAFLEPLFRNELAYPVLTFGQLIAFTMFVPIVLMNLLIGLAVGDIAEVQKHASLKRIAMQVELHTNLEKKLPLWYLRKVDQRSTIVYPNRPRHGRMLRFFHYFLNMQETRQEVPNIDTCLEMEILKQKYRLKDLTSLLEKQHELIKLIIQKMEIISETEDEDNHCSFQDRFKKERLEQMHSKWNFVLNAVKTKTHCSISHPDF
hTRPV1, sequence (Q8NER1 whole entry): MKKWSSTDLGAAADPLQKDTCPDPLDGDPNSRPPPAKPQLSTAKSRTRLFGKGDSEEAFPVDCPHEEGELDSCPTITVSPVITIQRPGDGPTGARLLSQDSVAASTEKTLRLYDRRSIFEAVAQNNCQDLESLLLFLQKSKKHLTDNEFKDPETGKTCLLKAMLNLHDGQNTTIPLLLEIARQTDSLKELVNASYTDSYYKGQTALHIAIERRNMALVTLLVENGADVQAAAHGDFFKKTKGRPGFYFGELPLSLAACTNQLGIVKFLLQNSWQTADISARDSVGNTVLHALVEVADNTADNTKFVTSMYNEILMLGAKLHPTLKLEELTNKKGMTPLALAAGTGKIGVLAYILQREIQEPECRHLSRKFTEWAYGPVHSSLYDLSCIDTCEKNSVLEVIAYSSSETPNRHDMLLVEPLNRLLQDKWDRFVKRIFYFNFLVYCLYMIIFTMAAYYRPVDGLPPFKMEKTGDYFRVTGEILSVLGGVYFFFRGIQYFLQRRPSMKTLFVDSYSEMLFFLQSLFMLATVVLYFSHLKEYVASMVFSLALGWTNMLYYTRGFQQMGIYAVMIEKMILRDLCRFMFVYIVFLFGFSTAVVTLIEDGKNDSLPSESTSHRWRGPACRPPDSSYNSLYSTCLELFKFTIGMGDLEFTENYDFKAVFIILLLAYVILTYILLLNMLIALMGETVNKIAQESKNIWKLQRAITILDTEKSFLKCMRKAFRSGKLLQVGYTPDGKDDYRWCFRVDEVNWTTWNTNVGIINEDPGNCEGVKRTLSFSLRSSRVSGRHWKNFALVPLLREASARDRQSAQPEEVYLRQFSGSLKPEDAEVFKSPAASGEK

Regarding `CCC(=N\O)/C(C)=C/c1ccc(F)cc1` [A-967079], the Efficacy entry with CCI, SNL, CFA (CCI, SNL, CFA, MH, 62 mg/kg, p.o., ref Chen et al.[42]) is recorded as “ineffective”. The “effect on von Frey-evoked tactile allodynia” value in the series with CCI, SNL, CFA (CFA or SNL models) was “no effect”. Further, in [1], the “effect on AITC-induced licking/biting in vivo” value is “efficiently blocks”.

In the case of `Cn1cnc2ncn(Cc3nc(CCc4ccc(Cl)cc4)no3)c(=O)c21` [AMG0902, 1-((3-(4-Chlorophenethyl)-1,2,4-oxadiazol-5-yl)methyl)-7-methyl-1H-purin-6(7H)-one], the IC50 on rTRPV3 is over 10 µM; on rTRPM8, over 10 µM; on rat TRPV1, over 10 µM; at hTRPV1, over 10 µM; at mouse TRPA1, 0.113 ± 0.077 µM; on rat TRPA1 (rTRPA1 (4-ONE) IC50, 35 µM 4-ONE), 0.585 ± 0.11 µM. Also, the IC50 is 0.068 ± 0.038 µM at rat TRPA1 (rTRPA1 (AITC) IC50, 80 µM AITC); 0.151 ± 0.005 µM on rat TRPA1 (rTRPA1 (Methylglyoxal) IC50, 2.74 mM methylglyoxal); 0.0097 ± 0.002 µM at rat TRPA1 (rTRPA1 (Osmol) IC50, 100 mOsmol hypo-osmolarity); over 10 µM in [8] (read-out: in vitro potency at 40 targets profiled at CEREP); over 10 µM at hTRPV4; over 25 µM against rTRPA1. For the same molecule, the rearing time is 264 ± 52 s in series [2] (AMG0902 100 mg/kg p.o.) and 308 ± 67 s in series [9] (300 mg/kg p.o., 1 h before). Also, the “effect on CFA-induced reduction in rearing” value in series [2] is given as “no significant reduction”. Further, the IC90 was 1.7 µM at TRPA1 [3]; 0.186 ± 0.018 µM on human TRPA1; 0.3 µM on rat TRPA1 (CHO, read-out: IC90 against rat TRPA1). In series [4], this molecule gave a fraction unbound at 15 min, 5 µg/mL of 0.29. In addition, the “effect on SNL-induced mechanical allodynia” value in [5] is “no significant effect”. Also, the “mean unbound plasma concentration” value in series [6] (CFA Randall Selitto model, 300 mg/kg p.o.) came to 35 ± 11 µM; in series [6] (CFA rearing model, 100 mg/kg p.o.), 6.1 ± 2.4 µM; in [6] (SNL model, 300 mg/kg p.o.), 8.4 µM. Further, the “mean Cu concentration (unbound plasma)” value in series [6] (open field assay, 300 mg/kg p.o.) worked out at 12.6 ± 5.4 µM. Also, the “effect on AITC-induced licking/flinching” value at TRPA1 [7] is recorded as “dose-dependent prevention”. Also, the “inhibition of specific ligand binding to each target” value in series [8] (40 targets profiled at CEREP) is on record as under 33%. In series [9] (300 mg/kg p.o., 1 h before), the total distance traveled stood at 7437 ± 900 cm. Further, the “effect on total distance traveled vs vehicle” value in series [9] is listed as “no significant effect”. For the same molecule, in series [10] (brain), the Kp is 0.2. The molecule further had a clearance in series [10] (male, plasma, iv, 2 mg/kg) of 41.7 mL/min/kg.

As to `CC(C)c1ccc(NC(=O)Cn2cnc3c2c(=O)n(C)c(=O)n3C)cc1` [HC-030031], the “effect on mechanically evoked action potential firing in C-fibers” value in the series with C-fibers is “reduced mechanically evoked action potential firing”.

For `NCC1(CC(=O)O)CCCCC1` [gabapentin, reference compound], the “effect on SNL-induced mechanical allodynia” value in series [5] is “significantly reversed”. Moreover, the “effect on total distance traveled vs vehicle” value in [9] is given as “not significantly reduced”.

Regarding `COc1ccc2cc([C@H](C)C(=O)O)ccc2c1` [naproxen, reference compound], the rearing time in series [2] (naproxen 3 mg/kg p.o.) is given as 418 ± 49 cm. In addition, in [2], the “effect on CFA-induced reduction in rearing” value is listed as “significant inhibition”.

Broadly, the IC90 is the concentration needed for an effect of 90%. As a reminder, the fraction unbound is the share of the substance not bound to proteins or other matrix. A high value points to much free substance. What is called Kp is the ratio of the level in a tissue or fluid to that in plasma or blood. In general, clearance refers to a measure of how efficiently the substance is removed, as volume per time. A higher clearance goes with efficient removal.
